# Measurements taken from ChEMBL document CHEMBL1149250, “Optimization of protein kinase CK2 inhibitors derived from 4,5,6,7-tetrabromobenzimidazole” (J Med Chem, 2004).
# The source made the active and inactive calls. The rule behind the calls is not given here.
# Columns and labels:
# Casein kinase II = Casein kinase II (Homo sapiens, UniProt P19784+P67870+P68400); test: Inhibition of CK2; assay type: protein-complex assay
# [1] = molecular target: Serine/threonine-protein kinase Chk1 (Homo sapiens) (UniProt O14757); test: Inhibition of at CHK1 at 10 uM relative to control; values are per cent of control
# [2] = molecular target: Ribosomal protein S6 kinase beta-1 (Homo sapiens) (UniProt P23443); test: Residual activity of S6K1 at 10 uM relative to control
# [3] = molecular target: Cyclin-dependent kinase 2/cyclin A (Homo sapiens, UniProt P24941); test: Inhibition of CDK2/Cyclin A; assay type: protein-complex assay
# [4] = molecular target: Mitogen-activated protein kinase 13 (Homo sapiens) (UniProt O15264); test: Residual activity of SAPK4/p38delta at 10 uM relative to control
# [5] = molecular target: Casein kinase I (Homo sapiens) (UniProt Q9HCP0+P78368+P48730+P49674+P48729); test: Residual activity of CK1 at 10 uM relative to control
# [6] = molecular target: Tyrosine-protein kinase Lck (Homo sapiens) (UniProt P06239); test: Inhibition of Lck at 10 uM relative to control; values are per cent of control
# [7] = molecular target: T1, Ribosomal protein S6 kinase alpha-1 (Homo sapiens, UniProt Q15418); test: Residual activity of MAPKAPK1a at 10 uM relative to control
# [8] = molecular target: T2, Dual specificity tyrosine-phosphorylation-regulated kinase 1A (Homo sapiens, UniProt Q13627); test: Inhibition of DYRK1A at 10 uM relative to control; values are per cent of control
# [9] = molecular target: AMP-activated protein kinase (AMPK) alpha-1/beta-1/gamma-1 (Homo sapiens) (UniProt P54619+Q9Y478+Q13131); test: Inhibition of AMPK at 10 uM relative to control; values are per cent of control
# [10] = molecular target: Glycogen synthase kinase-3 beta (Homo sapiens) (UniProt P49841); test: Inhibition of GSKbeta at 10 uM relative to control; values are per cent of control
# [11] = molecular target: Mitogen-activated protein kinase 8 (Homo sapiens) (UniProt P45983); test: Inhibition of JNK/SAPK1c at 10 uM relative to control; values are per cent of control
# [12] = molecular target: 3-phosphoinositide-dependent protein kinase 1 (Homo sapiens) (UniProt O15530); test: Inhibition of PDK1 at 10 uM relative to control; values are per cent of control
# Jurkat [13] = test: Induction of caspase activation assessed as PARP cleavage in Jurkat T cells; assay type: functional, cell-based; conditions: Homo sapiens
# Outline: (§1)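 Jurkat T cells suspended at 10⁶ cells/mL in RPMI-1640 with 1% fetal calf serum, treated 14 h at 37 °C with 5 or 10 μM compound; untreated cells as control, 50 ng/mL anti-Fas as apoptotic control. Cells lysed in hypo-osmotic buffer; caspase activation read by Western blot as degradation of HS1 (full length and major fragment) and PARP.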
# [14] = molecular target: Mitogen-activated protein kinase 12 (Homo sapiens) (UniProt P53778); test: Residual activity of SAPK3/p38gamma relative to control
# [15] = molecular target: EKC/KEOPS complex subunit BUD32 (Saccharomyces cerevisiae S288c) (UniProt P53323); test: Inhibition of PiD261 at 10 uM relative to control; values are per cent of control
# [16] = molecular target: MAP kinase-activated protein kinase 2 (Homo sapiens) (UniProt P49137); test: Inhibition of MAPKAPK2 at 10 uM relative to control; values are per cent of control
# [17] = molecular target: Tyrosine-protein kinase SYK (Rattus norvegicus) (UniProt Q64725); test: Residual activity of Syk at 10 uM relative to control
# [18] = molecular target: Mitogen-activated protein kinase 11 (Homo sapiens) (UniProt Q15759); test: Inhibition of SAPK2b/p38--beta-2 at 10 uM relative to control; values are per cent of control
# [19] = molecular target: Serine/threonine-protein kinase Sgk1 (Homo sapiens) (UniProt O00141); test: Inhibition of SGK at 10 uM relative to control; values are per cent of control
# [20] = molecular target: Tyrosine-protein kinase Lyn (Homo sapiens) (UniProt P07948); test: Residual activity of Lyn at 10 uM relative to control
# [21] = molecular target: Rho-associated protein kinase 2 (Homo sapiens) (UniProt O75116); test: Inhibition of ROCK2 at 10 uM relative to control; values are per cent of control
# [22] = molecular target: Ribosomal protein S6 kinase alpha-5 (Homo sapiens) (UniProt O75582); test: Residual activity of MSK1 at 10 uM relative to control
# [23] = molecular target: Mitogen-activated protein kinase 14 (Homo sapiens) (UniProt Q16539); test: Inhibition of SAPK2a/p38 at 10 uM relative to control; values are per cent of control
# [24] = molecular target: RAC-alpha serine/threonine-protein kinase (Homo sapiens) (UniProt P31749); test: Inhibition of PKBalpha at 10 uM relative to control; values are per cent of control
# [25] = molecular target: T2, Dual specificity tyrosine-phosphorylation-regulated kinase 1A; test: Inhibition of DYRK1A
# Homo sapiens [26] = organism: Homo sapiens; test: Inhibition of PP2A at 10 uM relative to control; values are per cent of control
# [27] = molecular target: Serine/threonine-protein kinase Sgk1 (Homo sapiens, UniProt O00141); test: Inhibition of SGK
# [28] = molecular target: T1, Ribosomal protein S6 kinase alpha-1; test: Inhibition of MAPKAPK1a
# Jurkat [29] = test: Induction of mitochondrial depolarization in Jurkat T cells up to 10 uM; assay type: functional, cell-based; conditions: Homo sapiens
# Jurkat [30] = test: Inhibition of cell viability in Jurkat T cells after 24 hrs by MTT method; assay type: functional, cell-based; conditions: Homo sapiens
# Outline: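 Human Jurkat T-leukemia cells, grown in RPMI-1640 with 10% FCS, were resuspended at 10⁶ cells/mL in medium with 1% FCS. They were exposed to increasing compound concentrations for 24 h at 37 °C. Controls received DMSO (0.5% v/v), set as 100% viability. Viability was read by MTT. Values are means ± SEM of three separate experiments; DC50 was taken as the concentration halving viability.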
# Jurkat [31] = test: Induction of caspase activation assessed as HS1 protein cleavage in Jurkat T cells; assay type: functional, cell-based; conditions: Homo sapiens; outline: as §1
# Homo sapiens [32] = organism: Homo sapiens; test: Inhibition of phosphorylase kinase at 10 uM relative to control
# [33] = molecular target: Mitogen-activated protein kinase 1 (Homo sapiens) (UniProt P28482); test: Inhibition of MAPK2/ERK2 at 10 uM relative to control; values are per cent of control
# [34] = molecular target: cAMP-dependent protein kinase (PKA) (Homo sapiens) (UniProt P22694+P17612+P22612); test: Inhibition of PKA at 10 uM relative to control; values are per cent of control
# [35] = molecular target: T3, Dual specificity mitogen-activated protein kinase kinase 1 (Homo sapiens, UniProt Q02750); test: Inhibition of MKK1 at 10 uM relative to control; values are per cent of control
# [36] = molecular target: T3, Dual specificity mitogen-activated protein kinase kinase 1; test: Inhibition of MKK1
# [37] = molecular target: Protein kinase C alpha type (Homo sapiens) (UniProt P17252); test: Inhibition of PKCalpha at 10 uM relative to control; values are per cent of control
# [38] = molecular target: MAP kinase-activated protein kinase 5 (Homo sapiens) (UniProt Q8IW41); test: Residual activity of PRAK at 10 uM relative to control
# [39] = molecular target: Tyrosine-protein kinase CSK (Homo sapiens) (UniProt P41240); test: Inhibition of CSK at 10 uM relative to control
# Outline: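 Kinase selectivity panel: activity of each kinase measured with inhibitor at 10 μM. Residual activity is expressed as a percentage of a control run without inhibitor. Assays were linear with respect to time and enzyme concentration. Lyn, c-Fgr and Syk were purified from rat spleen. Golgi CK came from rat lactating mammary gland.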
# T3 sequence (Q02750 whole entry): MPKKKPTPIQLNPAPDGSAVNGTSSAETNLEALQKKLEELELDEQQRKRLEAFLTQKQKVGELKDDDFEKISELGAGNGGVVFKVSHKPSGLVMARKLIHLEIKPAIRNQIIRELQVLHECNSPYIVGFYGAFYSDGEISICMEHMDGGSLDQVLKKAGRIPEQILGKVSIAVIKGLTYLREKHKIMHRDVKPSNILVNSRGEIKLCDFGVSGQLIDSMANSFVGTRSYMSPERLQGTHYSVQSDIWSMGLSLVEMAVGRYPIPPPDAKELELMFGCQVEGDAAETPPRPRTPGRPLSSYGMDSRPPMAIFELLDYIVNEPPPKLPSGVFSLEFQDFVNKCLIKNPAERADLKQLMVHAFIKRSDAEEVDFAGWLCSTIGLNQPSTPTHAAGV
# T1 sequence (Q15418 whole entry): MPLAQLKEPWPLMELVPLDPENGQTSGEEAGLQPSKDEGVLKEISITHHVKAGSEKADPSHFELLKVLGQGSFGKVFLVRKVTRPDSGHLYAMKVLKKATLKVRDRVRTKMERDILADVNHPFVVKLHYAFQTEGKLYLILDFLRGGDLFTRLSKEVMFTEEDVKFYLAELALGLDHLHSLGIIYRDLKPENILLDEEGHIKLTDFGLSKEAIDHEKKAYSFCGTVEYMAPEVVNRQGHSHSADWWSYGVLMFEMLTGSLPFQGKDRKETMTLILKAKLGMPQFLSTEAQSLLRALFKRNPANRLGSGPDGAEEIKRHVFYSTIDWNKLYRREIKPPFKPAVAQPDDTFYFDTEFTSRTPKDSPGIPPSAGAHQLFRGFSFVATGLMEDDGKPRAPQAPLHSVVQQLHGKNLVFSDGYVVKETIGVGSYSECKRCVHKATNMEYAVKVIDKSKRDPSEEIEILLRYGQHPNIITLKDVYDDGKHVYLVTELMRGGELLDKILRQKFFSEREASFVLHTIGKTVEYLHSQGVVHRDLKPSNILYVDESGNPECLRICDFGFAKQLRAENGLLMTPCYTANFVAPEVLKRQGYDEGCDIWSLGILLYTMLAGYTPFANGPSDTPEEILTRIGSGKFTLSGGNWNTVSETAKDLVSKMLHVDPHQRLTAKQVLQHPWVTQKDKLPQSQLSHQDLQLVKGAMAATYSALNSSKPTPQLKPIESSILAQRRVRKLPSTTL
# Casein kinase II, sequence (P67870 whole entry): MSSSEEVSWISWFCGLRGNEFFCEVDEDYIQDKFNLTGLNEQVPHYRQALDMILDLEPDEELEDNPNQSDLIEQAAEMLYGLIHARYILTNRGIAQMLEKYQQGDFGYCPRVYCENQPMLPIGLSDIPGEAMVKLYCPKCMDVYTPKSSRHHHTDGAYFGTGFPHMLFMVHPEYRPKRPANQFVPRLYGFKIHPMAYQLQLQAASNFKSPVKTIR
# Casein kinase II, sequence (P68400 whole entry): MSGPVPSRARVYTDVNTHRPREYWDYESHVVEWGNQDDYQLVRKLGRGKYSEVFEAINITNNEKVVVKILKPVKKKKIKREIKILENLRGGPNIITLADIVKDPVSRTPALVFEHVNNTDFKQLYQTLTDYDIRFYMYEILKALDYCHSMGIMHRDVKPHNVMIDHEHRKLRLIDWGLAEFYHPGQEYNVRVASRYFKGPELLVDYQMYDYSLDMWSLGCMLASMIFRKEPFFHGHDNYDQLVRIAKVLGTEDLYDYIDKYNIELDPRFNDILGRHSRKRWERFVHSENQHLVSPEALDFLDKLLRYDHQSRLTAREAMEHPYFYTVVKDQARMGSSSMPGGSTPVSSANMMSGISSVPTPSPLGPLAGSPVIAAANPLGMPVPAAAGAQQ
# Casein kinase II, sequence (P19784 whole entry): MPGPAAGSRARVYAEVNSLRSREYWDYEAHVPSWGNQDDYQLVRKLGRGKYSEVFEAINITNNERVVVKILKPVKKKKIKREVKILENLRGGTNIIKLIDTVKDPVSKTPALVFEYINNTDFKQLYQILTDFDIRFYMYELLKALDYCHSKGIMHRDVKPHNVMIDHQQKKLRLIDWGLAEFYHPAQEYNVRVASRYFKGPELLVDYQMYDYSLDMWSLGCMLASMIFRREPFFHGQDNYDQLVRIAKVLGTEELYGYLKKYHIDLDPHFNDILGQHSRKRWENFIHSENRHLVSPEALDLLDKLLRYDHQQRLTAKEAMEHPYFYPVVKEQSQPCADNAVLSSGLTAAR
# Tyrosine-protein kinase SYK (Rattus norvegicus), sequence (Q64725 whole entry, looked up): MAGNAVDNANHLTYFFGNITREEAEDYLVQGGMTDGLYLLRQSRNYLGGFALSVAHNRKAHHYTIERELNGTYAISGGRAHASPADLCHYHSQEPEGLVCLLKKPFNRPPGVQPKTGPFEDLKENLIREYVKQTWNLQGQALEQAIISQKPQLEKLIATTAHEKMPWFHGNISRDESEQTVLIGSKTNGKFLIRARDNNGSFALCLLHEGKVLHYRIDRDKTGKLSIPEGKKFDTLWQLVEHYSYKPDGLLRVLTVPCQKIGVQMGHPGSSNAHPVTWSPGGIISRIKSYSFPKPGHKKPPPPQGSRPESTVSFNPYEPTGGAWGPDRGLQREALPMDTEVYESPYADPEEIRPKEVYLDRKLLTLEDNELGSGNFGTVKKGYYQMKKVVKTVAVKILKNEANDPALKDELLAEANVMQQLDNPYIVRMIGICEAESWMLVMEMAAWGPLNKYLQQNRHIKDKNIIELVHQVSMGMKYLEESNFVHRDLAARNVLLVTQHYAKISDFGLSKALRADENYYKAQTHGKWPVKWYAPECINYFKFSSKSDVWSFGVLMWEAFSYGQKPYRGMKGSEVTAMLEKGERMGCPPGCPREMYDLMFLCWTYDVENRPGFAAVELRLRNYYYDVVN
# 3-phosphoinositide-dependent protein kinase 1 (Homo sapiens), sequence (O15530 whole entry): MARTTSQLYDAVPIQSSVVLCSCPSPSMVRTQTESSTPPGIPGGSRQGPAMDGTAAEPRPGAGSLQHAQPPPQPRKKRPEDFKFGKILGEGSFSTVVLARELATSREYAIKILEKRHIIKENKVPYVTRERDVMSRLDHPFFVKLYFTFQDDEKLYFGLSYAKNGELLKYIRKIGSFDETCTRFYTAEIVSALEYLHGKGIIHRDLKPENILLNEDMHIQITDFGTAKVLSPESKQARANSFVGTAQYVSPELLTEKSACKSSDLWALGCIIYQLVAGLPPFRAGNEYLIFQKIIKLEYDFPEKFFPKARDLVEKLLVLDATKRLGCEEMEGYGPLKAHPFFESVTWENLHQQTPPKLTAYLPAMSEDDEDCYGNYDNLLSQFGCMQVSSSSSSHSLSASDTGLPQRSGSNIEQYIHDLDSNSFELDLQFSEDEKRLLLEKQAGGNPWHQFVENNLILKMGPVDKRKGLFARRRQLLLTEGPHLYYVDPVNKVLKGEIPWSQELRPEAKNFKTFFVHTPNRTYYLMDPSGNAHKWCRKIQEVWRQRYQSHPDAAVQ
# Glycogen synthase kinase-3 beta (Homo sapiens), sequence (P49841 whole entry, looked up): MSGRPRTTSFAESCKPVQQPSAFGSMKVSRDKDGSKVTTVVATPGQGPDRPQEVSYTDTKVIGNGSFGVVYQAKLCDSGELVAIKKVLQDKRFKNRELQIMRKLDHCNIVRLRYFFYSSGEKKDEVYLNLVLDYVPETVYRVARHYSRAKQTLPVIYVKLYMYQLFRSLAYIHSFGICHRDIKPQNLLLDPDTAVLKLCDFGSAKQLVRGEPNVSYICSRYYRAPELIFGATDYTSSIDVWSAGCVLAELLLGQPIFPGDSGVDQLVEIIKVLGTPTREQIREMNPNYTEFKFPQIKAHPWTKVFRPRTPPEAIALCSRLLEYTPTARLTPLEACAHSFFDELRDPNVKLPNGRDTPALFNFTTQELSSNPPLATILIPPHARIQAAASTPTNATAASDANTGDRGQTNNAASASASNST
# MAP kinase-activated protein kinase 2 (Homo sapiens), sequence (P49137 whole entry, looked up): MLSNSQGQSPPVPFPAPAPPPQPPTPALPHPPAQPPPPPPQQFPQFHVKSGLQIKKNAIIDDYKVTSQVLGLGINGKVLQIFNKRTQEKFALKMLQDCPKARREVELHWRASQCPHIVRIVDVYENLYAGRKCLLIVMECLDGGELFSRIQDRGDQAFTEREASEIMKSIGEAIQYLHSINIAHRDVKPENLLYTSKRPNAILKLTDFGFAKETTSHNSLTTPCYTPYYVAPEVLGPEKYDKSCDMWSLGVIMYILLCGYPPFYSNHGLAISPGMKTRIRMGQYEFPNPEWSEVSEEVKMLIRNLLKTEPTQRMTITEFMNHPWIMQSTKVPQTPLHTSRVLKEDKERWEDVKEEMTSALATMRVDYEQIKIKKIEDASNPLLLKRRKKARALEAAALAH
# Ribosomal protein S6 kinase alpha-5 (Homo sapiens), sequence (O75582 whole entry, looked up): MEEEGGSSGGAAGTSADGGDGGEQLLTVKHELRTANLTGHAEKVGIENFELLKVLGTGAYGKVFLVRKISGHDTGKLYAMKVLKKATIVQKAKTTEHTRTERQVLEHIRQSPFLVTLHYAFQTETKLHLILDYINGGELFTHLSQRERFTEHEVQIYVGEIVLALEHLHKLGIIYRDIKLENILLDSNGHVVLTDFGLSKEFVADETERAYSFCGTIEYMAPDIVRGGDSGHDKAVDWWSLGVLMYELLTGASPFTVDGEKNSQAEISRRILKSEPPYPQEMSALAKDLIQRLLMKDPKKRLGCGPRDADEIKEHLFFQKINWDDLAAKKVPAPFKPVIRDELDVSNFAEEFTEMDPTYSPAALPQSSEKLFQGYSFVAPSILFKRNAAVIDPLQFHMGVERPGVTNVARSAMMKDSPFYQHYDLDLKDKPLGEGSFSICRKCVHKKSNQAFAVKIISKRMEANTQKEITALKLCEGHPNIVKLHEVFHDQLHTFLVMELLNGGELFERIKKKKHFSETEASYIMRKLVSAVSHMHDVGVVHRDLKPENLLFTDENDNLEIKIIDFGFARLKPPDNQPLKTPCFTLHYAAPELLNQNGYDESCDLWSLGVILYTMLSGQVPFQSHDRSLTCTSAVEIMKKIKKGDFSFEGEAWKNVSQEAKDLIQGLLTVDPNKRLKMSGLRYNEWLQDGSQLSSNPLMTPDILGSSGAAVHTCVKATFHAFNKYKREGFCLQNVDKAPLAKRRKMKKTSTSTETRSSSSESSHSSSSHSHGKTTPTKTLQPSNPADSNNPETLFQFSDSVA
smiles,measurement,setting,value
Cn1c(Br)nc2c(Br)c(Br)c(Br)c(Br)c21,IC50,Casein kinase II,430 nM
same,Ki,Casein kinase II,540 nM
O=c1[nH]c2c(Br)c(Br)c(Br)c(Br)c2[nH]1,IC50,Casein kinase II,360 nM
same,Ki,Casein kinase II,150 nM
O=[N+]([O-])c1ccc(CSc2nc3c(Br)c(Br)c(Br)c(Br)c3[nH]2)cc1,IC50,Casein kinase II,3480 nM
OCC(O)CSc1nc2c(Br)c(Br)c(Br)c(Br)c2[nH]1 (configuration not stated),IC50,Casein kinase II,150 nM
same,Ki,Casein kinase II,140 nM
O=C(O)CSc1nc2c(Br)c(Br)c(Br)c(Br)c2[nH]1,IC50,Casein kinase II,250 nM
same,Ki,Casein kinase II,180 nM
CN(C)c1nc2c(Br)c(Br)c(Br)c(Br)c2[nH]1,residual activity,[1],81%
same,residual activity,[2],65%
same,IC50,[3],2380 nM
same,residual activity,[4],109%
same,residual activity,[5],87%
same,residual activity,[6],104%
same,residual activity,[7],52%
same,residual activity,[8],2%
same,residual activity,[9],73%
same,residual activity,[10],103%
same,residual activity,[11],97%
same,residual activity,[12],112%
same,Activity,Jurkat [13],Active
same,residual activity,[14],88%
same,residual activity,[15],97%
same,residual activity,[16],101%
same,residual activity,[17],103%
same,residual activity,[18],65%
same,residual activity,[19],29%
same,residual activity,[20],91%
same,residual activity,[21],69%
same,residual activity,[22],73%
same,residual activity,[23],85%
same,residual activity,[24],96%
same,IC50,[25],120 nM
same,residual activity,Homo sapiens [26],67%
same,IC50,[27],3570 nM
same,IC50,[28],10300 nM
same,Activity,Jurkat [29],inactive
same,DC50,Jurkat [30],2700 nM
same,Activity,Jurkat [31],Active
same,residual activity,Homo sapiens [32],41%
same,residual activity,[33],77%
same,residual activity,[34],80%
same,residual activity,[35],53%
same,IC50,[36],10500 nM
same,residual activity,[37],95%
same,residual activity,[38],77%
Cn1c(=O)[nH]c2c(Br)c(Br)c(Br)c(Br)c21,IC50,Casein kinase II,390 nM
same,Ki,Casein kinase II,200 nM
Nc1nc2c(Br)c(Br)c(Br)c(Br)c2[nH]1,IC50,Casein kinase II,300 nM
same,Ki,Casein kinase II,90 nM
NC(=O)Cn1c(Br)nc2c(Br)c(Br)c(Br)c(Br)c21,IC50,Casein kinase II,1570 nM
same,Ki,Casein kinase II,1900 nM
Brc1nc2c(Br)c(Br)c(Br)c(Br)c2[nH]1,IC50,Casein kinase II,740 nM
same,Ki,Casein kinase II,230 nM
CC(C)Nc1nc2c(Br)c(Br)c(Br)c(Br)c2[nH]1,IC50,Casein kinase II,160 nM
same,Ki,Casein kinase II,60 nM
CN(C)c1nc2c(Br)c(Br)c(Br)c(Br)c2n1C,IC50,Casein kinase II,130 nM
same,Ki,Casein kinase II,200 nM
CC(C)Oc1nc2c(Br)c(Br)c(Br)c(Br)c2n1C,IC50,Casein kinase II,20400 nM
C=CCn1c(Br)nc2c(Br)c(Br)c(Br)c(Br)c21,IC50,Casein kinase II,880 nM
same,Ki,Casein kinase II,630 nM
OCCNc1nc2c(Br)c(Br)c(Br)c(Br)c2[nH]1,IC50,Casein kinase II,270 nM
same,Ki,Casein kinase II,130 nM
CC(O)CNc1nc2c(Br)c(Br)c(Br)c(Br)c2[nH]1 (configuration not stated),IC50,Casein kinase II,280 nM
same,Ki,Casein kinase II,140 nM
CC(C)Nc1nc2c(Br)c(Br)c(Br)c(Br)c2n1C,IC50,Casein kinase II,180 nM
same,Ki,Casein kinase II,190 nM
CCOc1nc2c(Br)c(Br)c(Br)c(Br)c2n1C,IC50,Casein kinase II,> 40000 nM
CCOC(=O)CSc1nc2c(Br)c(Br)c(Br)c(Br)c2[nH]1,IC50,Casein kinase II,1550 nM
CNc1nc2c(Br)c(Br)c(Br)c(Br)c2[nH]1,IC50,Casein kinase II,210 nM
same,Ki,Casein kinase II,90 nM
CSc1nc2c(Br)c(Br)c(Br)c(Br)c2[nH]1,IC50,Casein kinase II,250 nM
same,Ki,Casein kinase II,70 nM
CN(C)CCNc1nc2c(Br)c(Br)c(Br)c(Br)c2[nH]1,IC50,Casein kinase II,250 nM
same,Ki,Casein kinase II,160 nM
Brc1c(Br)c(Br)c2[nH]nnc2c1Br [TETRABROMOBENZOTRIAZOLE],residual activity,[1],101%
same,residual activity,[2],89%
same,residual activity,[4],99%
same,residual activity,[5],91%
same,residual activity,[7],90%
same,residual activity,[8],22%
same,residual activity,[9],96%
same,residual activity,[10],64%
same,residual activity,[11],93%
same,residual activity,[12],97%
same,residual activity,[14],89%
same,residual activity,[16],108%
same,residual activity,[17],102%
same,residual activity,[18],103%
same,residual activity,[19],97%
same,residual activity,[20],99%
same,residual activity,[21],91%
same,residual activity,[22],111%
same,residual activity,[23],107%
same,residual activity,[24],91%
same,residual activity,Homo sapiens [26],117%
same,DC50,Jurkat [30],17000 nM
same,residual activity,Homo sapiens [32],49%
same,residual activity,[33],111%
same,residual activity,[34],90%
same,residual activity,[35],94%
same,inhibition,[39],101%
same,residual activity,[37],102%
same,residual activity,[38],87%
CSc1nc2c(Br)c(Br)c(Br)c(Br)c2n1C,IC50,Casein kinase II,600 nM
same,Ki,Casein kinase II,360 nM
